Laboratory results from ChEMBL document CHEMBL3407478, “Development of a series of aryl pyrimidine kynurenine monooxygenase inhibitors as potential therapeutic agents for the treatment of Huntington's disease” (J Med Chem, 2015).

Experiments:
[1] = target: Kynurenine 3-monooxygenase (Homo sapiens, UniProt O15229); test: Inhibition of KMO in human PBMC
[2] = Tmax in Sprague-Dawley rat plasma at 12 mg equivalents/kg, po; assay type: ADME, cell-free
Method in brief: (§1)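 Nonfasted male Sprague-Dawley rats (300−370 g). Single iv tail-vein dose of 6.2 mg equiv/kg (1.24 mg equiv/mL in DMSO:PEG400:water 10:40:50) or oral gavage of 12 mg equiv/kg (1.20 mg equiv/mL in 10% hydroxypropyl-β-cyclodextrin). Terminal bleeds under isoflurane (N = 3) at 0.083−24 h; heparin plasma; tissues snap-frozen.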

Plasma [3] = test: Dose normalized AUC (0 to infinity) in Sprague-Dawley rat plasma at 12 mg equivalents/kg, po; assay type: ADME, cell-free
[4] = Half life in Sprague-Dawley rat plasma at 10 mg equivalents/kg, po after 0.25 to 12 hrs; assay type: ADME, organism-based
Method in brief: (§2)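 Male Sprague-Dawley rats given a single oral dose of 10 mg equiv/kg as a 2 mg equiv/mL solution in 10% hydroxypropyl-β-cyclodextrin. Plasma, liver, kidney, cortex, striatum and CSF levels were measured from 0.25 to 12 h. Brain tissue was taken from nonperfused brains. CSF AUCN covers 0–8 h because the elimination phase was undefined.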

Plasma [5] = test: Dose normalized AUC (0 to infinity) in wild-type FVB/N mouse plasma at 5 mg equivalents/kg, iv by LC-MS/MS analysis; assay type: ADME, organism-based; details: in vivo
Method in brief: (§3)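 Male mice given a single 5 mg equiv/kg iv bolus: FVB wild type, Bcrp(−/−), Mdr1a/b(−/−) and Mdr1a/b(−/−)/Bcrp(−/−). Brain and plasma concentration–time profiles were used to derive dose-normalized AUC (0–infinity).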

Rattus norvegicus [6] = test: Inhibition of KMO in Sprague-Dawley rat striatum brain microdialysate assessed as time duration for elevation in kynurenic acid level at 10 mg/kg, po by […] analysis; assay type: functional
Method in brief: (§4)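 Freely moving Sprague-Dawley rats given 10 mg/kg po, with a microdialysis probe implanted in the striatum. Dialysate was sampled over 0–240 min for free compound and for KYN, KYNA, AA and 3-HK, quantified by LC-MS/MS. Metabolite changes were compared with t = 0 min by 2-way ANOVA.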

[7] = target: Kynurenine 3-monooxygenase (Mus musculus, UniProt Q91WN4); test: Inhibition of mouse KMO assessed as conversion of kynurenine to 3-hydroxykynurenine by LC-MS/MS analysis
Method in brief: (§5)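 Mitochondrial fractions from mouse or rat liver tissue used as KMO source. Conversion of kynurenine to 3-hydroxykynurenine quantified by LC-MS/MS; IC50 averaged from triplicate tests.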

[8] = Oral bioavailability in Sprague-Dawley rat plasma at 12 mg equivalents/kg
[9] = Tmax in Sprague-Dawley rat plasma at 10 mg equivalents/kg, po after 0.25 to 12 hrs; assay type: ADME, organism-based
Method in brief: (§6)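 Fed male Sprague-Dawley rats given a single oral dose of 10 mg equiv/kg as 2 mg equiv/mL in 10% hydroxypropyl-β-cyclodextrin. Plasma, CSF, kidney, liver, and cortex and striatum from nonperfused brains sampled from 0.25 to 12 h.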

Cerebrospinal fluid = test: Dose normalized Cmax in Sprague-Dawley rat CSF at 10 mg equivalents/kg, po after 0.25 to 12 hrs; assay type: ADME, organism-based; details: in vivo; method in brief: as §2
Liver = test: Dose normalized Cmax in Sprague-Dawley rat liver at 10 mg equivalents/kg, po after 0.25 to 12 hrs; assay type: ADME, organism-based; details: in vivo; method in brief: as §2
[10] = Tmax in Sprague-Dawley rat liver at 10 mg equivalents/kg, po after 0.25 to 12 hrs; assay type: ADME, organism-based; method in brief: as §6
Rattus norvegicus [11] = test: Inhibition of KMO in po dosed Sprague-Dawley rat plasma assessed as elevation in kynurenic acid plasma level by […] analysis; assay type: functional, organism-based
[12] = Half life in Sprague-Dawley rat liver at 10 mg equivalents/kg, po after 0.25 to 12 hrs; assay type: ADME, organism-based; method in brief: as §2
Rattus norvegicus [13] = test: Inhibition of KMO in Sprague-Dawley rat striatum brain microdialysate assessed as time duration for elevation in anthranilic acid level at 10 mg/kg, po by […] analysis; assay type: functional; method in brief: as §4
[14] = target: T1, Kynurenine 3-monooxygenase (Rattus norvegicus, UniProt O88867); test: Inhibition of KMO in rat microglia cells; assay type: cell-based
Method in brief: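 Freshly isolated neonatal rat microglial cultures, induced to express KMO by a pro-inflammatory protocol. Exogenous KYN added; conversion to 3-HK monitored by mass spectrometry.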

[15] = Half life in Sprague-Dawley rat striatum at 10 mg equivalents/kg, po after 0.25 to 12 hrs; assay type: ADME, organism-based; method in brief: as §2
Brain [16] = test: Dose normalized AUC (0 to infinity) in BCRP and MDR1a knock out FVB/N mouse brain at 5 mg equivalents/kg, iv by LC-MS/MS analysis; assay type: ADME, organism-based; details: in vivo; method in brief: as §3
[17] = target: T1, Kynurenine 3-monooxygenase; test: Inhibition of rat KMO assessed as conversion of kynurenine to 3-hydroxykynurenine by LC-MS/MS analysis; method in brief: as §5
Rattus norvegicus [18] = test: Inhibition of KMO in Sprague-Dawley rat plasma assessed as time duration for elevation in kynurenic acid plasma level at 10 mg/kg, po by […] analysis; assay type: functional
Method in brief: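 Sprague-Dawley rats given a single 10 mg/kg oral dose. KYN, 3-HK, KYNA and AA were quantified in plasma by LC-MS/MS at multiple time points.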

Rattus norvegicus [19] = test: Inhibition of KMO in po dosed Sprague-Dawley rat plasma assessed as elevation in anthranilic acid plasma level by […] analysis; assay type: functional, organism-based
[20] = Tmax in Sprague-Dawley rat striatum at 10 mg equivalents/kg, po after 0.25 to 12 hrs; assay type: ADME, organism-based; method in brief: as §6
Rattus norvegicus [21] = test: Inhibition of KMO in Sprague-Dawley rat brain assessed as time duration for elevation in kynurenine plasma level at 10 mg/kg, po by […] analysis; assay type: functional
[22] = Half life in Sprague-Dawley rat brain at 6.2 mg equivalents/kg, iv; assay type: ADME, tissue-based
[23] = Tmax in Sprague-Dawley rat brain at 12 mg equivalents/kg, po; assay type: ADME, tissue-based; method in brief: as §1
Rattus norvegicus [24] = test: Inhibition of KMO in po dosed Sprague-Dawley rat plasma assessed as elevation in kynurenine plasma level by […] analysis; assay type: functional, organism-based
[25] = Permeability from apical to basolateral side in human Caco2 cells; assay type: ADME, cell-based; details: Caco-2, read-out: permeability
[26] = Permeability from basolateral to apical side in human Caco2 cells; assay type: ADME, cell-based; details: Caco-2, read-out: permeability
Kidney = test: Dose normalized AUC (0 to infinity) in Sprague-Dawley rat kidney at 10 mg equivalents/kg, po after 0.25 to 12 hrs; assay type: ADME, organism-based; details: in vivo; method in brief: as §2
Striatum = test: Dose normalized Cmax in Sprague-Dawley rat striatum at 10 mg equivalents/kg, po after 0.25 to 12 hrs; assay type: ADME, organism-based; details: in vivo; method in brief: as §2
[27] = Tmax in Sprague-Dawley rat kidney at 10 mg equivalents/kg, po after 0.25 to 12 hrs; assay type: ADME, organism-based; method in brief: as §6
Rattus norvegicus [28] = test: Inhibition of KMO in po dosed Sprague-Dawley rat plasma assessed as reduction in quinolinic acid plasma level by LC-MS/MS analysis
[29] = Tmax in Sprague-Dawley rat cortex at 10 mg equivalents/kg, po after 0.25 to 12 hrs; assay type: ADME, organism-based; method in brief: as §6
Brain [30] = test: Dose normalized Cmax in Sprague-Dawley rat brain at 6.2 mg equivalents/kg, iv; assay type: ADME, tissue-based; details: in vivo
Plasma [31] = test: Dose normalized AUC (0 to infinity) in Sprague-Dawley rat plasma at 6.2 mg equivalents/kg, iv; assay type: ADME, cell-free

T1 sequence (O88867 whole entry): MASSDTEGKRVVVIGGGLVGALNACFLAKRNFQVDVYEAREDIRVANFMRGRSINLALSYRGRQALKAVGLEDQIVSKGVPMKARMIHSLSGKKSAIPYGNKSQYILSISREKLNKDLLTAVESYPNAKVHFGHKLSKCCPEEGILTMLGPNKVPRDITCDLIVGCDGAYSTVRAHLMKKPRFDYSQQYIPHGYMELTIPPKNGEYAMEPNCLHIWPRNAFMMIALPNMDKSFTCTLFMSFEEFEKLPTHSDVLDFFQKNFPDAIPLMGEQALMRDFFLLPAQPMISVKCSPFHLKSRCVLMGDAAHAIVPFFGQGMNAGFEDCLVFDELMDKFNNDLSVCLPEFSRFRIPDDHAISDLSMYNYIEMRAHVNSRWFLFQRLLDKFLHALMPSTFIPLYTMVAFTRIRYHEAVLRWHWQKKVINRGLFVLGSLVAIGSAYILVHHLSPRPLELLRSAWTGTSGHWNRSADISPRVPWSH
Chain of Kynurenine 3-monooxygenase (Homo sapiens, UniProt O15229) (O15229 whole entry): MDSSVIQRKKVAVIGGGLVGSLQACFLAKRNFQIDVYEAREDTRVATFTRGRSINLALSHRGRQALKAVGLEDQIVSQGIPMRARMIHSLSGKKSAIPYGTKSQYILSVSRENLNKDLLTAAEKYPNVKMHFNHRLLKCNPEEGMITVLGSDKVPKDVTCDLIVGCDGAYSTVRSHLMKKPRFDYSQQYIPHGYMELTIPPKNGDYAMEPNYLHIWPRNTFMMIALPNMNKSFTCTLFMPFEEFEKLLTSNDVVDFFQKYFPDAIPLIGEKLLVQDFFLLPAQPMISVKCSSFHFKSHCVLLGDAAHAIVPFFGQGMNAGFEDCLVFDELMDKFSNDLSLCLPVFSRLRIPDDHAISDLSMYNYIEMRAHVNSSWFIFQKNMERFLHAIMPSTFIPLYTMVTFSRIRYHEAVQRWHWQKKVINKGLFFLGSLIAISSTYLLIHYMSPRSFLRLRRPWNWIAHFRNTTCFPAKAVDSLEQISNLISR
Chain of Kynurenine 3-monooxygenase (Mus musculus, UniProt Q91WN4) (Q91WN4 whole entry): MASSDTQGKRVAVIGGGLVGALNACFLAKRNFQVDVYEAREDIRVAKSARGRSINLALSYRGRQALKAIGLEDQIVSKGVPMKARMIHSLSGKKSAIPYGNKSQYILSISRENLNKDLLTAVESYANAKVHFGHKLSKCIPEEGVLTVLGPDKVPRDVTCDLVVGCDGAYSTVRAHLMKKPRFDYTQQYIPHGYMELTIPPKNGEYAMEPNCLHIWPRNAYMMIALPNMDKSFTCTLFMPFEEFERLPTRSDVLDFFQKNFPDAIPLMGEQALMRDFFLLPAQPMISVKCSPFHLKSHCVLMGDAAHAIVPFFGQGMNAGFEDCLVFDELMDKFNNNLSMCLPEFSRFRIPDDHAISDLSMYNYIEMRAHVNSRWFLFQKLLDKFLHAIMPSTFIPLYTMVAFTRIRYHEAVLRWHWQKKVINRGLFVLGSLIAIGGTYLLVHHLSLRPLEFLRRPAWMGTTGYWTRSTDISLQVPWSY

IC50 [1]: 82 nM
Tmax [2]: 60 min
AUC/dose (Plasma [3]): 7.6 µM·kg·h/mg
half-life [4]: 102 min
AUC/dose (Plasma [5]): 3.1 µM·kg·h/mg
IC50 [7]: 5.1 nM
bioavailability [8]: 64%
Tmax [9]: 30 min
Cmax/dose (Cerebrospinal fluid): 0.011 µM·kg/mg
Cmax/dose (Liver): 9.3 µM·kg/mg
Tmax [10]: 30 min
half-life [12]: 150 min
IC50 [14]: 72 nM
half-life [15]: 138 min
AUC/dose (Brain [16]): 0.23 µM·kg·h/mg
IC50 [17]: 4 nM
Tmax [20]: 30 min
half-life [22]: 42 min
Tmax [23]: 60 min
Papp A→B [25]: 18.7 ×10⁻⁶ cm/s
Papp B→A [26]: 30.4 ×10⁻⁶ cm/s
AUC/dose (Kidney): 70 µM·kg·h/mg
Cmax/dose (Striatum): 0.047 µM·kg/mg
Tmax [27]: 30 min
Tmax [29]: 30 min
Cmax/dose (Brain [30]): 0.25 µM·kg/mg
AUC/dose (Plasma [31]): 12 µM·kg·h/mg
Compound: O=C(O)c1cc(-c2ccc(OC3CC3)c(Cl)c2)ncn1
Time (Rattus norvegicus [6]): 60 min
inhibition (Rattus norvegicus [11]): Dose-dependent effect
Time (Rattus norvegicus [13]): 40 min
Time (Rattus norvegicus [18]): 8 h
inhibition (Rattus norvegicus [19]): Dose-dependent effect
Time (Rattus norvegicus [21]): >=4 hr
inhibition (Rattus norvegicus [24]): Dose-dependent effect
inhibition (Rattus norvegicus [28]): Dose-dependent effect
